# Assay results taken from ChEMBL document CHEMBL1143996, “Toward the development of chemoprevention agents (III): synthesis and anti-inflammatory activities of a new class of 5-glycylamino-2-substituted-phenyl-1,3-dioxacycloalkanes” (Bioorg Med Chem, 2008).
# Tests used:
# Mus musculus [1] = assay: Toxicity assessed as tail bleeding in Kunming mouse at 200 mg/kg, po after 15 mins; type: organism-based; parameters: dose 200 mg/kg, route oral; conditions: in vivo, 0.25 h
# Method in brief: (§1)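 Male mice (18–22 g) given a single oral dose, normal saline vehicle, n = 10. At set times after dosing, mouse restrained in a tube holder with tail protruding and a 2-mm tail cut made. Blood wiped away every 30 s until bleeding stopped; bleeding time recorded in s and compared with pre-dose values.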
# Mus musculus [2] = assay: Toxicity assessed as tail bleeding in Kunming mouse at 200 mg/kg, po after 60 mins; type: organism-based; parameters: dose 200 mg/kg, route oral; conditions: in vivo, 1 h; method in brief: as §1
# Mus musculus [3] = assay: Toxicity assessed as tail bleeding in Kunming mouse at 200 mg/kg, po after 5 mins; type: organism-based; parameters: dose 200 mg/kg, route oral; conditions: in vivo; method in brief: as §1
# Mus musculus [4] = assay: Toxicity assessed as tail bleeding in Kunming mouse at 200 mg/kg, po after 30 mins; type: organism-based; parameters: dose 200 mg/kg, route oral; conditions: in vivo, 0.5 h; method in brief: as §1
# Mus musculus [5] = assay: Antiinflammatory activity in Kunming mouse assessed as inhibition of xylene-induced ear edema at 20 mg/kg, po; type: functional
# Mus musculus [6] = assay: Antiinflammatory activity in Kunming mouse assessed as inhibition of xylene-induced ear edema at 30 mg/kg, po; type: functional
# Method in brief: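 Male Kunming mice, 12 per group (tables give n = 11), dosed orally by gavage as a suspension in 0.5% carboxymethyl cellulose; CMC alone as vehicle control. After 30 min, 0.03 mL xylene applied to both surfaces of the right ear, with the left ear as control.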
SMILES,Time (Mus musculus [1]) [min],Time (Mus musculus [2]) [min],Time (Mus musculus [3]) [min],Time (Mus musculus [4]) [min],inhibition in vivo at 20 mg/kg (Mus musculus [5]) [%],inhibition in vivo at 30 mg/kg (Mus musculus [6]) [%]
C[C@H]1O[C@@H](c2ccccc2)OC[C@H]1NC(=O)CN,2,2.03,2.02,2.01,–,–
C[C@H]1O[C@@H](c2cccc([N+](=O)[O-])c2)OC[C@H]1NC(=O)CN,2.01,2,2.01,1.98,–,–
NCC(=O)N[C@H]1CCO[C@@H](c2ccc(Cl)cc2)OC1,2.01,2,1.99,2.01,–,–
C[C@H]1O[C@@H](c2ccc([N+](=O)[O-])cc2)OC[C@H]1N,–,–,–,–,78.5,–
C[C@H]1O[C@@H](c2ccc([N+](=O)[O-])cc2)OC[C@H]1NC(=O)CN,2.02,2.01,2,1.98,–,–
NCC(=O)N[C@H]1CCO[C@H](c2ccc([N+](=O)[O-])cc2)OC1,2.01,1.99,2.01,2,–,–
NCC(=O)N[C@H]1CCO[C@H](c2cccc([N+](=O)[O-])c2)OC1,2,2.02,2.02,2,–,–
NCC(=O)N[C@H]1CO[C@@H](c2ccccc2)OC1,2,2.01,2,2.02,–,–
NCC(=O)N[C@H]1CO[C@@H](c2ccc([N+](=O)[O-])cc2)OC1,2.01,2.02,2.02,2.04,–,–
NCC(=O)N[C@H]1CO[C@@H](c2ccc(Cl)cc2)OC1,2.01,2,2.01,2,–,–
C[C@H]1O[C@@H](c2ccc(Cl)cc2)OC[C@H]1NC(=O)CN,2.01,2.01,2.04,2,–,–
C[C@H]1O[C@@H](c2ccc(Cl)cc2)OC[C@H]1N,–,–,–,–,66.7,–
Cc1ccc([C@H]2OC[C@@H](NC(=O)CN)[C@@H](C)O2)cc1,2.04,2,2,2.02,–,–
NCC(=O)N[C@H]1CCO[C@H](c2ccc(Cl)cc2)OC1,1.99,1.99,2.02,2,–,–
NCC(=O)N[C@H]1CO[C@@H](c2cccc([N+](=O)[O-])c2)OC1,2,2.02,2,2.04,–,–
NCC(=O)N[C@H]1CCO[C@@H](c2ccc([N+](=O)[O-])cc2)OC1,2.05,1.99,2,2,–,–
Cc1ccc([C@H]2OC[C@@H](NC(=O)CN)CO2)cc1,2,2,2,1.99,–,–
NCC(=O)N[C@H]1CCO[C@@H](c2cccc([N+](=O)[O-])c2)OC1,1.99,1.99,1.99,2.05,–,–
CC(=O)Oc1ccccc1C(=O)O [ASPIRIN],–,–,–,–,–,40.7
